In ChEMBL document CHEMBL2016552, “Pyrazine-based Syk kinase inhibitors” (Bioorg Med Chem Lett, 2012):
Values after ≈ are worked out from the molar mass of the structure shown. Values belong to the compound of their own block, whether it stands above or below them.

Experiments:
LAD2 [1] = experiment: Inhibition of IgE-mediated human LAD2 cell degranulation assessed as beta-hexosaminidase release using p-nitrophenyl-N-acetyl-D-glucosamide as substrate preincubated for 30 mins measured 90 mins after substrate addition by spectrophotometric analysis
LAD2 [2] = experiment: Inhibition of IgE-mediated human LAD2 cell degranulation assessed as beta-hexosaminidase release using p-nitrophenyl-N-acetyl-D-glucosamide as substrate at 1 uM preincubated for 30 mins measured 90 mins after substrate addition by spectrophotometric analysis; format: functional
Procedure, shortened: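 LAD2 mast cells sensitised overnight (37°, 5% CO2) in StemPro-34 with 2 mM glutamine and 100 ng/ml SCF plus 100 ng/ml biotin-IgE. Cells washed into release buffer (0.025% BSA), 10,000/well, compound 30 min, then streptavidin 125 ng/ml for 30 min. Supernatants and freeze-thaw lysates incubated with 1 mM substrate (citrate, pH 4.5) 90 min at 37°C. Stopped with 0.4 M glycine pH 10.0; A405 read.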

[3] = biological target: Tyrosine-protein kinase SYK (Homo sapiens, UniProt P43405); experiment: Inhibition of human recombinant […] using poly-GT as substrate and [33P]ATP after 40 mins by beta counting
[4] = Aqueous solubility of the compound at pH 7.4; format: physicochemical
[5] = Lipophilicity, log D of the compound at pH 7.4; format: physicochemical; conditions: buffer
[6] = biological target: T1, Tyrosine-protein kinase Lyn (Homo sapiens, UniProt P07948); experiment: Inhibition of human Lyn
Target sequence in this assay (P07948 whole entry): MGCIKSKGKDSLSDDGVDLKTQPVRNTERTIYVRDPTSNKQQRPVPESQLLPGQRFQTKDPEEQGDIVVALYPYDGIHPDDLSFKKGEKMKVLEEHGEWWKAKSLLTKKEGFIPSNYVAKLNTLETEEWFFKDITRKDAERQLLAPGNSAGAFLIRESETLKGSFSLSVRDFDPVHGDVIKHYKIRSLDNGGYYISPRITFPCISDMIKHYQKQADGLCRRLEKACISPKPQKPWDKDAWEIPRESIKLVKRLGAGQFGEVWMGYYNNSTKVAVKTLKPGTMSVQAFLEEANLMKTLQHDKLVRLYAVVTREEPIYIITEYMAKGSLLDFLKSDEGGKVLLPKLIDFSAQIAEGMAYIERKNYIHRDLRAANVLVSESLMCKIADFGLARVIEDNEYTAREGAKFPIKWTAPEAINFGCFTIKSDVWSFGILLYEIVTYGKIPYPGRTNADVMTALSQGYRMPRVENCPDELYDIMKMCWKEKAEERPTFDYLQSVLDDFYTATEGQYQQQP

CHO = experiment: Cytotoxicity against CHO cells; format: cell-based, Cricetulus griseus; conditions: chinese hamster
[7] = Apparent permeability across apical to basolateral side in human Caco2 cells; format: ADME, cell-based; conditions: Caco-2
[8] = Apparent permeability across basolateral to apical side in human Caco2 cells; format: ADME, cell-based; conditions: Caco-2
[9] = biological target: Tyrosine-protein kinase BTK (Homo sapiens) (UniProt Q06187); conditions: 1 uM
[10] = biological target: Calcium/calmodulin-dependent protein kinase type II subunit delta (Homo sapiens) (UniProt Q13557); conditions: 1 uM
[11] = biological target: Serine/threonine-protein kinase Chk1 (Homo sapiens) (UniProt O14757); conditions: 1 uM
[12] = biological target: Casein kinase I isoform delta (Homo sapiens) (UniProt P48730); conditions: 1 uM
[13] = biological target: Focal adhesion kinase 1 (Homo sapiens) (UniProt Q05397); conditions: 1 uM
[14] = biological target: Glycogen synthase kinase-3 beta (Homo sapiens) (UniProt P49841); conditions: 1 uM
[15] = biological target: Inhibitor of nuclear factor kappa-B kinase subunit beta (Homo sapiens) (UniProt O14920); conditions: 1 uM
[16] = biological target: Tyrosine-protein kinase ITK/TSK (Homo sapiens) (UniProt Q08881); conditions: 1 uM
[17] = biological target: Mitogen-activated protein kinase 10 (Homo sapiens) (UniProt P53779); conditions: 1 uM
[18] = biological target: Hepatocyte growth factor receptor (Homo sapiens) (UniProt P08581); conditions: 1 uM
[19] = biological target: Dual specificity mitogen-activated protein kinase kinase 6 (Homo sapiens) (UniProt P52564); conditions: 1 uM
[20] = biological target: 3-phosphoinositide-dependent protein kinase 1 (Homo sapiens) (UniProt O15530); conditions: 1 uM
[21] = biological target: Protein kinase C beta type (Homo sapiens) (UniProt P05771); conditions: 1 uM
[22] = biological target: Protein kinase C gamma type (Homo sapiens) (UniProt P05129); conditions: 1 uM
[23] = biological target: Protein kinase C epsilon type (Homo sapiens) (UniProt Q02156); conditions: 1 uM
[24] = biological target: MAP kinase-activated protein kinase 5 (Homo sapiens) (UniProt Q8IW41); conditions: 1 uM
[25] = biological target: Protein-tyrosine kinase 2-beta (Homo sapiens) (UniProt Q14289); conditions: 1 uM
[26] = biological target: Rho-associated protein kinase 2 (Homo sapiens) (UniProt O75116); conditions: 1 uM
[27] = biological target: Mitogen-activated protein kinase kinase kinase 7 (TAK1) (Homo sapiens) (UniProt O43318); conditions: 1 uM
[28] = biological target: Tyrosine-protein kinase ZAP-70 (Homo sapiens) (UniProt P43403); conditions: 1 uM
[29] = biological target: ALK tyrosine kinase receptor (Homo sapiens) (UniProt Q9UM73); conditions: 1 uM
[30] = biological target: Aurora kinase A (Homo sapiens) (UniProt O14965); conditions: 1 uM
[31] = biological target: Tyrosine-protein kinase receptor UFO (Homo sapiens) (UniProt P30530); conditions: 1 uM
[32] = biological target: Cyclin-dependent kinase 1/cyclin B1 (Homo sapiens) (UniProt P06493+P14635); conditions: 1 uM
[33] = biological target: Proto-oncogene tyrosine-protein kinase Src (Homo sapiens) (UniProt P12931); conditions: 1 uM
[34] = biological target: Fibroblast growth factor receptor 3 (Homo sapiens) (UniProt P22607); conditions: 1 uM
[35] = biological target: Tyrosine-protein kinase Fgr (Homo sapiens) (UniProt P09769); conditions: 1 uM
[36] = biological target: Vascular endothelial growth factor receptor 1 (Homo sapiens) (UniProt P17948); conditions: 1 uM
[37] = biological target: Receptor-type tyrosine-protein kinase FLT3 (Homo sapiens) (UniProt P36888); conditions: 1 uM
[38] = biological target: Macrophage colony-stimulating factor 1 receptor (Homo sapiens) (UniProt P07333); conditions: 1 uM
[39] = biological target: Tyrosine-protein kinase Fyn (Homo sapiens) (UniProt P06241); conditions: 1 uM
[40] = biological target: Glycogen synthase kinase-3 alpha (Homo sapiens) (UniProt P49840); conditions: 1 uM
[41] = biological target: Tyrosine-protein kinase HCK (Homo sapiens) (UniProt P08631); conditions: 1 uM
[42] = biological target: Tyrosine-protein kinase JAK2 (Homo sapiens) (UniProt O60674); conditions: 1 uM
[43] = biological target: Tyrosine-protein kinase JAK3 (Homo sapiens) (UniProt P52333); conditions: 1 uM
[44] = biological target: Tyrosine-protein kinase Lck (Homo sapiens) (UniProt P06239); conditions: 1 uM
[45] = biological target: Serine/threonine-protein kinase pim-1 (Homo sapiens) (UniProt P11309); conditions: 1 uM
[46] = biological target: Proto-oncogene tyrosine-protein kinase receptor Ret (Homo sapiens) (UniProt P07949); conditions: 1 uM
[47] = biological target: Ribosomal protein S6 kinase alpha-6 (Homo sapiens) (UniProt Q9UK32); conditions: 1 uM
[48] = biological target: High affinity nerve growth factor receptor (Homo sapiens) (UniProt P04629); conditions: 1 uM
[49] = biological target: Tyrosine-protein kinase Yes (Homo sapiens) (UniProt P07947); conditions: 1 uM
[50] = biological target: T1, Tyrosine-protein kinase Lyn; conditions: 1 uM

Sequence of High affinity nerve growth factor receptor (Homo sapiens) (P04629 33-796 limits assumed): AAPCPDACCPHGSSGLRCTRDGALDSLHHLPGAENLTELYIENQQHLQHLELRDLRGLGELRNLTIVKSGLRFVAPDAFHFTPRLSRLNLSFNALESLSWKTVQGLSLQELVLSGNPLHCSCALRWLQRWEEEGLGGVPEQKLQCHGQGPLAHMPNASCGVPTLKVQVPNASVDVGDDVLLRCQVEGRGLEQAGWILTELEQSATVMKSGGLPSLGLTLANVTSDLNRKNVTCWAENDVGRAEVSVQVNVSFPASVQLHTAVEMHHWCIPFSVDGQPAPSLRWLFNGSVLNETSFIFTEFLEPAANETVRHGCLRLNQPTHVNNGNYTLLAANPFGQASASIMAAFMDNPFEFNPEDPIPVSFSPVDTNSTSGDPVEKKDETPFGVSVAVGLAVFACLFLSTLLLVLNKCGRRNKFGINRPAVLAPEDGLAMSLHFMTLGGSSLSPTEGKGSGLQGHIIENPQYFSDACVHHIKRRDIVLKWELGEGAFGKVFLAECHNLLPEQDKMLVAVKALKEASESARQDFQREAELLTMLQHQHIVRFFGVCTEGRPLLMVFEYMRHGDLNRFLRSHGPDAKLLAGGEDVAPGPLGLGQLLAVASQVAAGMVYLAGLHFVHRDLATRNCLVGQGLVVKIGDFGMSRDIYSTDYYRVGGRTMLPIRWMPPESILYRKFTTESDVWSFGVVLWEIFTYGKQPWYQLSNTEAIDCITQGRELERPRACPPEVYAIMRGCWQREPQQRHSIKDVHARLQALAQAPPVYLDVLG
Sequence of Mitogen-activated protein kinase kinase kinase 7 (TAK1) (Homo sapiens) (O43318 whole entry, looked up): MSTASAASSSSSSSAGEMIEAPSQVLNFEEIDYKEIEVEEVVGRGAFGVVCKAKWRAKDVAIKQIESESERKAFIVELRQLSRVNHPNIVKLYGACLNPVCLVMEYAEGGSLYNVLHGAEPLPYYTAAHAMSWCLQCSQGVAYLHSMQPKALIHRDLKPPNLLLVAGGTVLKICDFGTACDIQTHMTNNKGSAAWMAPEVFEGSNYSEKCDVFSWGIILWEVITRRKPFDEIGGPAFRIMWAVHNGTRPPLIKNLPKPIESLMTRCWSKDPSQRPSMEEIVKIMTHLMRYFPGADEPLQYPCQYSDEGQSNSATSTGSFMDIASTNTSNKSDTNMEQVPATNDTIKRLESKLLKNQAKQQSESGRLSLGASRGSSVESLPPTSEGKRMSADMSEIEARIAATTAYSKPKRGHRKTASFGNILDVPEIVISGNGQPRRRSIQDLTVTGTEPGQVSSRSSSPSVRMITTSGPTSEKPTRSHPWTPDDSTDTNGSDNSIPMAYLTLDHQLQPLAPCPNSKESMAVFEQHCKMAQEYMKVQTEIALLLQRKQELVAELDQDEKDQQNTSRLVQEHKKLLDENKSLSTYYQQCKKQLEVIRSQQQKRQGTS
Sequence of Tyrosine-protein kinase BTK (Homo sapiens) (Q06187 whole entry): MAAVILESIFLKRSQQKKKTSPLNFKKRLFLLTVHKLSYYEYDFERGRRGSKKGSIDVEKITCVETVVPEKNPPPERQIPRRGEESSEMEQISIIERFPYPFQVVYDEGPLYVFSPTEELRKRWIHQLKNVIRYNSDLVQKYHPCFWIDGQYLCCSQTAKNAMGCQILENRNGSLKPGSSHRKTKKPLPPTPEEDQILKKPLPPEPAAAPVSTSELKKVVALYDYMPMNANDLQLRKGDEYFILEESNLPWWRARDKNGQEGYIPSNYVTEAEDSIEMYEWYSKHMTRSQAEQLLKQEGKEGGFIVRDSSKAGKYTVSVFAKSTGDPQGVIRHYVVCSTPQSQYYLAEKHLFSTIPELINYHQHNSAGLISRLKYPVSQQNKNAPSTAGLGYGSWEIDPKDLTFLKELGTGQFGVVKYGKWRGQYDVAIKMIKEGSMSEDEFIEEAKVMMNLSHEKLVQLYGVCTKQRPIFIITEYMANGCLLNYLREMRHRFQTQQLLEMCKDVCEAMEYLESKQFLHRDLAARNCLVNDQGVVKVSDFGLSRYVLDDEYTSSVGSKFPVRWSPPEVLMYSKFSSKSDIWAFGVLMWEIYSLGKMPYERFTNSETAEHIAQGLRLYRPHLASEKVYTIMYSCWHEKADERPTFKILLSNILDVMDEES
Sequence of Serine/threonine-protein kinase Chk1 (Homo sapiens) (O14757 whole entry, canonical isoform): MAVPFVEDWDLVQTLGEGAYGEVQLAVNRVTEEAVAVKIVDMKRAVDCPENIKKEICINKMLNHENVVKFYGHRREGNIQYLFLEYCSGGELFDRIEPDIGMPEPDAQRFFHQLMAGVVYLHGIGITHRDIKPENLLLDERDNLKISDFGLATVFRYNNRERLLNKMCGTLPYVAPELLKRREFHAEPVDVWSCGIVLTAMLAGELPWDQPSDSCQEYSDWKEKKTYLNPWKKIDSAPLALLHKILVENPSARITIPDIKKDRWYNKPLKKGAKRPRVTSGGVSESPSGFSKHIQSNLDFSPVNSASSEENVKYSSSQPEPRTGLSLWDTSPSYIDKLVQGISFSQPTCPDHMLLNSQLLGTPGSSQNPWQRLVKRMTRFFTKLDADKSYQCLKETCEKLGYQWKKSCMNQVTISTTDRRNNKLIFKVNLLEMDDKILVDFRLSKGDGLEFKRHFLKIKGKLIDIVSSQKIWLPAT
Sequence of Tyrosine-protein kinase receptor UFO (Homo sapiens) (P30530 whole entry): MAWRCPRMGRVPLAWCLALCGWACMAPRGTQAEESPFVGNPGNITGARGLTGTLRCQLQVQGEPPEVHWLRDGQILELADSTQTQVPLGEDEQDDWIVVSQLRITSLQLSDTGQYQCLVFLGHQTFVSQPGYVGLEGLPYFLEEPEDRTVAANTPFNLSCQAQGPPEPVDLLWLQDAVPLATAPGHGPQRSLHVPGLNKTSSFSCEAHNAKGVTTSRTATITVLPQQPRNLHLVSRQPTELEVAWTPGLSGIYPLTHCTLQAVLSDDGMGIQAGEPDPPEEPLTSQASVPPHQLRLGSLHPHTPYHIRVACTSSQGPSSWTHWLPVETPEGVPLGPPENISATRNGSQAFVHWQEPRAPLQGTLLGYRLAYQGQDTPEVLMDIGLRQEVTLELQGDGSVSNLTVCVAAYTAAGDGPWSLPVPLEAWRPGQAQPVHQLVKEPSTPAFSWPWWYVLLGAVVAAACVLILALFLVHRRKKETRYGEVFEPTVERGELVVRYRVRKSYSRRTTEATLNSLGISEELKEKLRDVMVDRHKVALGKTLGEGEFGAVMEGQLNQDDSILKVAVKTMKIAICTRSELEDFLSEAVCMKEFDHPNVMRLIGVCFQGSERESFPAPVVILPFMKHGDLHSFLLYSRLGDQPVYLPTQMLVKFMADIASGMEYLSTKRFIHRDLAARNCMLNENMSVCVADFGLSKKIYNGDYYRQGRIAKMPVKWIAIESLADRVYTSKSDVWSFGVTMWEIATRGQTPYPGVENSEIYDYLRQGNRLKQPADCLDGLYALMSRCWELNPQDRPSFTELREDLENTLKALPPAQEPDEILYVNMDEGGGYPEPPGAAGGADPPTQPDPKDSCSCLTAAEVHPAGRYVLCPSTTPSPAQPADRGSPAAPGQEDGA
Sequence of Protein-tyrosine kinase 2-beta (Homo sapiens) (Q14289 whole entry, looked up): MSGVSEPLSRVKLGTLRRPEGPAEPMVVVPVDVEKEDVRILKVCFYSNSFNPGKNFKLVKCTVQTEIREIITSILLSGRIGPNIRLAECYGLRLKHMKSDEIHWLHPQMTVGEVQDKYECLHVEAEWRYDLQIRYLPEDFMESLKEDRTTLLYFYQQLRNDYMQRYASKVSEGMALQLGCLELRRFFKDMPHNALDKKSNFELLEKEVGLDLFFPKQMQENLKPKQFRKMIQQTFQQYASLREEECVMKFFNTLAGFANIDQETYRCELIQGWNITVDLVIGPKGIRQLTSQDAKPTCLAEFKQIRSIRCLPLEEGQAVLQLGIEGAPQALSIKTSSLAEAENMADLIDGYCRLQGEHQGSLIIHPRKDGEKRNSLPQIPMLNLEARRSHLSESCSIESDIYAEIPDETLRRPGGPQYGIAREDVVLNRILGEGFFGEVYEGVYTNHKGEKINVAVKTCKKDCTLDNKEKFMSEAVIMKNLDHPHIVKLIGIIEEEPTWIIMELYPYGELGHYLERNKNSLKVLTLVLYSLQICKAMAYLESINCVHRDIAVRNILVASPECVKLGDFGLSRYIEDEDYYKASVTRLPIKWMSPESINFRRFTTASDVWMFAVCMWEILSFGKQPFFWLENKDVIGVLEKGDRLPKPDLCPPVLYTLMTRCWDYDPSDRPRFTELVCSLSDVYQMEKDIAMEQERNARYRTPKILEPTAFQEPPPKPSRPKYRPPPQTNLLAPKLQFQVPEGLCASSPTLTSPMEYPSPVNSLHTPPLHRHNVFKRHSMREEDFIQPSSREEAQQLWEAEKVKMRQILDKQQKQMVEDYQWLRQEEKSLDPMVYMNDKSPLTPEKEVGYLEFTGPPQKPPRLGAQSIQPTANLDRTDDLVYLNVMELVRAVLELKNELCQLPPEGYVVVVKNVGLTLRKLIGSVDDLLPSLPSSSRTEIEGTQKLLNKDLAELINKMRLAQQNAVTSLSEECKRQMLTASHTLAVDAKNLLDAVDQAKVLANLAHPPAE

IC50 (LAD2 [1]): 1100 nM
Structure (SMILES): CC(C)(NC(=O)c1nc(-c2cccc(OC(F)(F)F)c2)cnc1N)C1CCNCC1

Structure (SMILES): COc1cncc(-c2cccc(-c3cnc(N)c(C(=O)NC(C)(C)C4CCNCC4)n3)c2)c1
inhibition at 1 µM (LAD2 [2]): 65%

Structure (SMILES): Cn1cc(-c2cccc(-c3cnc(N)c(C(=O)N[C@H]4C5CC6CC4C[C@@](O)(C6)C5)n3)c2)cn1
IC50 [3]: 40 nM
IC50 (LAD2 [1]): 90 nM
solubility [4]: 25 µg/mL (≈ 56.2 µM)
logD [5]: 1.5
IC50 [6]: 325 nM
Activity (CHO): Non-toxic
Papp A→B [7]: 28 ×10⁻⁶ cm/s
Papp B→A [8]: 13 ×10⁻⁶ cm/s
inhibition [9]: < 50%
inhibition [10]: < 50%
inhibition [11]: < 50%
inhibition [12]: < 50%
inhibition [13]: < 50%
inhibition [14]: < 50%
inhibition [15]: < 50%
inhibition [16]: < 50%
inhibition [17]: < 50%
inhibition [18]: < 50%
inhibition [19]: < 50%
inhibition [20]: < 50%
inhibition [21]: < 50%
inhibition [22]: < 50%
inhibition [23]: < 50%
inhibition [24]: < 50%
inhibition [25]: < 50%
inhibition [26]: < 50%
inhibition [27]: < 50%
inhibition [28]: < 50%
inhibition [29]: > 50%
inhibition [30]: > 50%
inhibition [31]: > 50%
inhibition [32]: > 50%
inhibition [33]: > 50%
inhibition [34]: > 50%
inhibition [35]: > 50%
inhibition [36]: > 50%
inhibition [37]: > 50%
inhibition [38]: > 50%
inhibition [39]: > 50%
inhibition [40]: > 50%
inhibition [41]: > 50%
inhibition [42]: > 50%
inhibition [43]: > 50%
inhibition [44]: > 50%
inhibition [45]: > 50%
inhibition [46]: > 50%
inhibition [47]: > 50%
inhibition [48]: > 50%
inhibition [49]: > 50%
inhibition [50]: > 50%

Structure (SMILES): CS(=O)(=O)Nc1cccc(-c2cnc(N)c(C(=O)N3CCC(O)CC3)n2)c1
IC50 [3]: > 50000 nM

IC50 (LAD2 [1]): 220 nM
Structure (SMILES): CC(C)n1cc(-c2cccc(-c3cnc(N)c(C(=O)N[C@H]4C5CC6CC4C[C@@](O)(C6)C5)n3)c2)cn1

IC50 (LAD2 [1]): 560 nM
Papp B→A [8]: 2.38 ×10⁻⁶ cm/s
Structure (SMILES): CC(C)(NC(=O)c1nc(-c2cccc(-c3ccc(N)nc3)c2)cnc1N)C1CCNCC1

IC50 (LAD2 [1]): 140 nM
Structure (SMILES): Nc1ncc(-c2cccc(-c3cnn(CCO)c3)c2)nc1C(=O)N[C@H]1C2CC3CC1C[C@](O)(C3)C2

IC50 (LAD2 [1]): 150 nM
Structure (SMILES): Cc1cc(-c2cnn(C)c2)cc(-c2cnc(N)c(C(=O)N[C@H]3C4CC5CC3C[C@@](O)(C5)C4)n2)c1

IC50 (LAD2 [1]): 1000 nM
Structure (SMILES): NCCn1cc(-c2cccc(-c3cnc(N)c(C(=O)N[C@H]4C5CC6CC4C[C@@](O)(C6)C5)n3)c2)cn1

IC50 (LAD2 [1]): 120 nM
Structure (SMILES): Nc1ncc(-c2cccc(-c3cnn(CCO)c3)c2)nc1C(=O)N[C@H]1C2CC3CC1C[C@@](O)(C3)C2

IC50 (LAD2 [1]): 100 nM
Structure (SMILES): Nc1ncc(-c2cccc(-c3cn[nH]c3)c2)nc1C(=O)N[C@H]1C2CC3CC1C[C@@](O)(C3)C2

Structure (SMILES): CC(C)(NC(=O)c1nc(-c2ccc3c(c2)NC(=O)C3)cnc1N)C1CCNCC1
inhibition at 1 µM (LAD2 [2]): 10%

IC50 (LAD2 [1]): 120 nM
Structure (SMILES): Nc1ncc(-c2ccc3cn[nH]c3c2)nc1C(=O)N[C@H]1C2CC3CC1C[C@@](O)(C3)C2

IC50 (LAD2 [1]): 550 nM
Structure (SMILES): Cn1cc(-c2cccc(-c3cnc(N)c(C(=O)NC(C)(C)C4CCNCC4)n3)c2)cn1

IC50 (LAD2 [1]): 140 nM
Structure (SMILES): COc1cc(-c2cnn(C)c2)cc(-c2cnc(N)c(C(=O)N[C@H]3C4CC5CC3C[C@@](O)(C5)C4)n2)c1

IC50 (LAD2 [1]): 180 nM
Structure (SMILES): Nc1ccc(-c2cccc(-c3cnc(N)c(C(=O)N[C@H]4C5CC6CC4C[C@@](O)(C6)C5)n3)c2)cn1

Structure (SMILES): CC(C)(NC(=O)c1nc(-c2cccc3cn[nH]c23)cnc1N)C1CCNCC1
inhibition at 1 µM (LAD2 [2]): 48%

IC50 (LAD2 [1]): 110 nM
Structure (SMILES): CCn1cc(-c2cccc(-c3cnc(N)c(C(=O)N[C@H]4C5CC6CC4C[C@@](O)(C6)C5)n3)c2)cn1

Structure (SMILES): Cn1cc(-c2cccc(-c3cnc(N)c(C(=O)N[C@H]4C5CC6CC4C[C@](O)(C6)C5)n3)c2)cn1
IC50 [3]: 20 nM
IC50 (LAD2 [1]): 120 nM

IC50 (LAD2 [1]): 170 nM
Structure (SMILES): CCCn1cc(-c2cccc(-c3cnc(N)c(C(=O)N[C@H]4C5CC6CC4C[C@@](O)(C6)C5)n3)c2)cn1

IC50 (LAD2 [1]): 860 nM
Structure (SMILES): CC(C)(NC(=O)c1nc(-c2ccc3cn[nH]c3c2)cnc1N)C1CCNCC1

IC50 (LAD2 [1]): 180 nM
Structure (SMILES): CCn1cc(-c2cccc(-c3cnc(N)c(C(=O)N[C@H]4C5CC6CC4C[C@](O)(C6)C5)n3)c2)cn1

IC50 (LAD2 [1]): 160 nM
Structure (SMILES): NC(=O)Cn1cc(-c2cccc(-c3cnc(N)c(C(=O)N[C@H]4C5CC6CC4C[C@@](O)(C6)C5)n3)c2)cn1

IC50 (LAD2 [1]): 400 nM
Structure (SMILES): Nc1ncc(-c2ccc3cn[nH]c3c2)nc1C(=O)N[C@H]1C2CC3CC1C[C@](O)(C3)C2

IC50 (LAD2 [1]): 180 nM
Structure (SMILES): COCCn1cc(-c2cccc(-c3cnc(N)c(C(=O)N[C@H]4C5CC6CC4C[C@@](O)(C6)C5)n3)c2)cn1

IC50 (LAD2 [1]): 140 nM
Structure (SMILES): Nc1ncc(-c2cccc(-c3cnn(CC(F)(F)F)c3)c2)nc1C(=O)N[C@H]1C2CC3CC1C[C@@](O)(C3)C2

IC50 (LAD2 [1]): 1960 nM
Structure (SMILES): COc1cccc(-c2cnc(N)c(C(=O)NC(C)(C)C3CCNCC3)n2)c1

Structure (SMILES): Nc1ncc(-c2cccc(-c3cnn(CC(=O)O)c3)c2)nc1C(=O)N[C@H]1C2CC3CC1C[C@@](O)(C3)C2
inhibition at 1 µM (LAD2 [2]): 43%
